Experimental data: ChEMBL document CHEMBL3526062, “Role of human UDP-glucuronosyltransferases in the biotransformation of the triazoloacridinone and imidazoacridinone antitumor agents C-1305 and C-1311: highly selective substrates for UGT1A10” (Drug Metab Dispos, 2012)

Key:
[1] = Drug metabolism in human intestinal microsomes assessed as glucuronidation activity at 0.2 mM for 60 mins by ESI-MS analysis in presence of 3 mM UDP-GlcUA; assay type: ADME, Intestine, Microsome; settings: 1 h, 200 µM
Method in brief: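 Single-donor liver or intestinal microsomes (20 μg total protein) incubated with 0.2 mM substrate and 3 mM UDP-GlcUA for 60 min at 37°C in Tris-HCl pH 7.4, MgCl2, saccharolactone, 2% DMSO. Ethanol stop, centrifuged, HPLC analysis; triplicates.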

[2] = molecular target: T1, UDP-glucuronosyltransferase 1A7 (Homo sapiens, UniProt Q9HAW7); assay: Drug metabolism assessed as human recombinant UGT1A7-mediated compound formation treated with C-1311 for 60 mins by ESI-MS/UV-vis spectroscopy in presence of 3 mM UDP-GlcUA; assay type: ADME; settings: recombinant enzyme, 1 h
T1 sequence (Q9HAW7 whole entry): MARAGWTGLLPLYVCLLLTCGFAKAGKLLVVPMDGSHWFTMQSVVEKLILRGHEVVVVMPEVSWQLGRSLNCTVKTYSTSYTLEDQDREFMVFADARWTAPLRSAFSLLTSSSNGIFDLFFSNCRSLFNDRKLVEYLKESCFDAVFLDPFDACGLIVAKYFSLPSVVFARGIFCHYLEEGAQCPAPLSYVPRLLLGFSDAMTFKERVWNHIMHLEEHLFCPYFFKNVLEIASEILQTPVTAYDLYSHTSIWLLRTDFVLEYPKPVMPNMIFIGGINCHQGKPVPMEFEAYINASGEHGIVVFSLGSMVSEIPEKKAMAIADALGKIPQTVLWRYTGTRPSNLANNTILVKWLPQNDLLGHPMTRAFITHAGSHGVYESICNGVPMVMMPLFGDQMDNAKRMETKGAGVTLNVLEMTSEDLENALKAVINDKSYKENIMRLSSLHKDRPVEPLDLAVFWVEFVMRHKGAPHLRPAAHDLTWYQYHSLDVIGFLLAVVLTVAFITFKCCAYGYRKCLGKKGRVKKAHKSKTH

[3] = molecular target: T2, UDP-glucuronosyltransferase 1A1 (Homo sapiens, UniProt P22309); assay: Activity of human recombinant UGT1A1 expressed in baculovirus-infected Sf9 cells assessed as glucuronidation activity per mg of protein at 100 to 200 uM after 60 mins in presence of 3 mM UDP-GlcUA; assay type: ADME; settings: sf9, 1 h
T2 sequence (P22309 whole entry): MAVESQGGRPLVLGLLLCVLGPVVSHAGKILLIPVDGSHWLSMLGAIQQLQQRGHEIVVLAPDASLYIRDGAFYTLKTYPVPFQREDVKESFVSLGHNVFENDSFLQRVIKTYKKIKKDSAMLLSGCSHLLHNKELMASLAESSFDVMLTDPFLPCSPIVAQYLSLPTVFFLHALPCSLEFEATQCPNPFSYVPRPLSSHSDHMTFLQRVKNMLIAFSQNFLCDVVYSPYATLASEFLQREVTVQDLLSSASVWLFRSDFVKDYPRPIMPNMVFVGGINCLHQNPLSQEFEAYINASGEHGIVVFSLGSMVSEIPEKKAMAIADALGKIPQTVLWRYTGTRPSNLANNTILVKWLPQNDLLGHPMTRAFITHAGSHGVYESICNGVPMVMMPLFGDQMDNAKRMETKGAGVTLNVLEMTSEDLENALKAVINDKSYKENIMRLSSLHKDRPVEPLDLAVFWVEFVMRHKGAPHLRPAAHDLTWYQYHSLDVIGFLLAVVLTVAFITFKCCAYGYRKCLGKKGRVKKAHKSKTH
Method in brief: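 Screening: 5 μg recombinant UGT protein (His-tag levels normalized) in Tris-HCl pH 7.4, 5 mM MgCl2, 5 mM saccharolactone, 2% DMSO to permeabilize membranes. Substrate at 100 or 200 μM, added in water. Started with 3 mM UDP-GlcUA, 60 min at 37°C, stopped with ethanol, then centrifuged. Glucuronide quantified by reversed-phase C18 HPLC against the substrate response; triplicates.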

[4] = molecular target: T3, UDP-glucuronosyltransferase 1A9 (Homo sapiens, UniProt O60656); assay: Activity of human recombinant UGT1A9 expressed in baculovirus-infected Sf9 cells assessed as enzyme-mediated glucuronidation per mg protein at 300 uM after 60 mins by Michaelis-Menten equation in presence of 3 mM UDP-GlcUA; assay type: ADME; settings: sf9, 1 h
T3 sequence (O60656 whole entry): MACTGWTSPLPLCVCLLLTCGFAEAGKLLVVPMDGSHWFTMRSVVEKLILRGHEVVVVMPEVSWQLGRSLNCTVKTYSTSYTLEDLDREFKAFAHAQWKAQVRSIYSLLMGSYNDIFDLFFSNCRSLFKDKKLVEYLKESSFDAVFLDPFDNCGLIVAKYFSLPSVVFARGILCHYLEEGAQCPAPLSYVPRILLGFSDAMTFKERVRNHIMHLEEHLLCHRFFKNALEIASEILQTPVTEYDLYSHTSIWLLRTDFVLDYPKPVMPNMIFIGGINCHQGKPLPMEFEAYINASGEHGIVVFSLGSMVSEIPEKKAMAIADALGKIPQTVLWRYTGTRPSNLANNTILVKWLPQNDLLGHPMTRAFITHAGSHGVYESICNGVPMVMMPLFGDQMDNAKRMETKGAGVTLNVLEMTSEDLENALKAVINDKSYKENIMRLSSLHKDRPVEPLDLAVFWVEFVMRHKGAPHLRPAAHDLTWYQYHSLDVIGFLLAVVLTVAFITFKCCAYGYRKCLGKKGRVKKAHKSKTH

[5] = molecular target: T4, UDP-glucuronosyltransferase 1A10 (Homo sapiens, UniProt Q9HAW8); assay: Drug metabolism assessed as human recombinant UGT1A10-mediated compound formation treated with C-1305 for 60 mins by ESI-MS/UV-vis spectroscopy in presence of 3 mM UDP-GlcUA; assay type: ADME; settings: recombinant enzyme, 1 h
T4 sequence (Q9HAW8 whole entry): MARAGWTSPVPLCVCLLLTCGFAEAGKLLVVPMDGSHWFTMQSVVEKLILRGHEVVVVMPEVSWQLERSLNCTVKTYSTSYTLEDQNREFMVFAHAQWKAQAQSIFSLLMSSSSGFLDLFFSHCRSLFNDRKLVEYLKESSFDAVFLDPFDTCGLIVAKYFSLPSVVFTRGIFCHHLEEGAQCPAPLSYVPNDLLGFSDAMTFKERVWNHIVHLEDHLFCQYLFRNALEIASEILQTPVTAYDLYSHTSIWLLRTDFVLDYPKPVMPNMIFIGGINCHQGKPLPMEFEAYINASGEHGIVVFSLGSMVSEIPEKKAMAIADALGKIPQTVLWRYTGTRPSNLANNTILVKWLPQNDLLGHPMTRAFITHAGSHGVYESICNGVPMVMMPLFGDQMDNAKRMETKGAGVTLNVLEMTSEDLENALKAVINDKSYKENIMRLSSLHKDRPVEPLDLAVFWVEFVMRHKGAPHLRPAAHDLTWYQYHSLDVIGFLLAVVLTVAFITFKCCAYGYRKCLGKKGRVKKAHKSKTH
Method in brief: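 His-tagged recombinant human UGT expressed in baculovirus-infected insect cells, levels normalized by anti-His Western blot; 5 μg membrane protein incubated 60 min at 37°C in […] pH 7.4, 5 mM MgCl2, 5 mM saccharolactone, 2% DMSO, substrate 100 or 200 μM; started with UDP-GlcUA; ethanol stop, centrifuged; supernatant by reversed-phase HPLC-UV/ESI-MS; glucuronide confirmed by β-glucuronidase hydrolysis; triplicate.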

Compound	Drug metabolism [1]	Drug metabolism [2]	Drug metabolism [3]	Drug metabolism [4]	Drug metabolism [5]
CCN(CC)CCNc1ccc2ncn3c4ccc(O)cc4c(=O)c1c23 [C-1311]	metabolite_detected	metabolite_detected	< 0.1 nmol/min/mg	–	–
CN(C)CCCNc1ccc2nnn3c4ccc(O)cc4c(=O)c1c23	metabolite_detected	–	< 0.1 nmol/min/mg	0.15 nmol/min/mg	metabolite_detected
